Most compounds without a hit are left out; they make up all but 2.9% or so of the library.
Statin myotox sup: suppression of simvastatin myotoxicity | rescue of ATP level, % at 7.49 µM | actives 0.78% (n = 330,000) | C2C12 myotubes + simvastatin, ATP luminescence, 48 h; scaled: DMSO 0, geranylgeraniol control 100;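 active = mean ATP rescue above about 67%, or every replicate alone reaching that limit, limit read from the data, passing the limit was not always enough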;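 also: myotubes were challenged with 10 µM simvastatin during compound exposure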
SIRT5 inh: inhibitors of human sirtuin-5 desuccinylase | Q9NXA8 | Purified SirT5, succinyl-peptide AMC, trypsin-coupled fluorescence | inhibition, % at 15 µM | actives 1.1% (n = 330,000) | AID 652115; in the data active = inhibition above about 15%
Target sequence (Q9NXA8 whole entry, looked up): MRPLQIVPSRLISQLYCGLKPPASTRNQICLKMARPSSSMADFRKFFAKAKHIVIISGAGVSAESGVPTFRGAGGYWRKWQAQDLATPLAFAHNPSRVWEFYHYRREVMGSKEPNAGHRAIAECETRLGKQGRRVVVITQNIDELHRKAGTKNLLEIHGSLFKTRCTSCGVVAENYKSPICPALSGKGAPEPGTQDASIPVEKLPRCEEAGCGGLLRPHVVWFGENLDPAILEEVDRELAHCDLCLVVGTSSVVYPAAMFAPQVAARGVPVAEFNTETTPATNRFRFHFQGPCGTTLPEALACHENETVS
DENV2 CPE rescue: DENV2-induced cell death inhibition. actives 1.7% (n = 350,000). CPE inhibition, % at 9.99 µM. DENV2-infected cells, cytopathic effect rescue, plate reader. AID 651640; in the data active = CPE inhibition above about 20%, passing the limit was not always enough; tested in BHK-21 cells;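 also: 0% = median of neutral control wells and 100% = median of positive control wells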
S100A4 MyoIIA: blocks human S100A4 binding to myosin IIA peptide | P26447 | S100A4/TAMRA-MyoIIA peptide fluorescence polarization | inhibition, % at 10.7 µM | actives 0.14% (n = 360,000);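 active = mean inhibition of at least 70% across replicates, with every replicate also reaching that level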
Target sequence (P26447 whole entry, looked up): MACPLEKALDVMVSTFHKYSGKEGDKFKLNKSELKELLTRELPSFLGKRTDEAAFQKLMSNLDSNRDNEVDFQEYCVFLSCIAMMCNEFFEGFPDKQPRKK
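Test system: S100A4 monomer protein. Medium: HEPES buffer with Ca2+, pH 7.2. Reagent: fluorescent myosin IIA peptide, 5 nM. Compound dosing: single-point compound testing. Timing: 5 min between mix addition and reading. Benchmarks: DMSO neutral and TFP positive wells.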
PGC1a acetyl inh: lowers PGC1a acetylation signal in U2OS cells; AlphaScreen anti-acetyl-lysine; with virally co-expressed GCN5 acetyltransferase; inhibition, % at 15.6 µM; actives 0.17% (n = 350,000); AID 651687;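 active = every replicate shows inhibition of at least 40%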;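 also: 0% = neutral control wells and 100% = positive control wells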
* hit, by the source's call; ! = not active in a repeat.

Results for CCCCCCCCN1[C@@H](CC(=O)O)c2cc(C(F)(F)F)ccc2S1(=O)=O ?
Statin myotox sup: 11; SIRT5 inh: 40*; DENV2 CPE rescue: 3; S100A4 MyoIIA: 2

What do the screens show for `COc1ccc(COCC23N=C4SCC(=O)N4[C@H](c4ccccc4O2)[C@H]3CO)cc1`?
SIRT5 inh: -1; DENV2 CPE rescue: 26*; S100A4 MyoIIA: -24; PGC1a acetyl inh: 4

How did C[C@@H]1CN([C@@H](C)CO)S(=O)(=O)c2ccc(C3=CCCCC3)cc2O[C@H]1CN(C)C(=O)Cc1ccccc1 do in these assays?
Statin myotox sup: -37; SIRT5 inh: 16*; DENV2 CPE rescue: -13; S100A4 MyoIIA: -9; PGC1a acetyl inh: 20

What do the screens show for `Cc1ccc(S(=O)(=O)N(C)C[C@H]2Oc3cc(C4=CCCC4)ccc3S(=O)(=O)N([C@@H](C)CO)C[C@@H]2C)cc1`?
Statin myotox sup: -25; SIRT5 inh: 6; DENV2 CPE rescue: 3; S100A4 MyoIIA: -29; PGC1a acetyl inh: -4

What do the screens show for `CCOC(=O)CNC=C(C(=O)OCC)C(=O)OCC`?
Statin myotox sup: 25; PGC1a acetyl inh: -17

What do the screens show for `C[C@H](CO)N1C[C@H](C)[C@H](CN(C)C(=O)C2CCCCC2)OCCCC[C@H](C)Oc2ccc(NS(=O)(=O)c3ccc(F)cc3)cc2C1=O`?
SIRT5 inh: 4; DENV2 CPE rescue: 6; S100A4 MyoIIA: -5; PGC1a acetyl inh: 1

How did C[C@H](CO)N1C[C@H](C)[C@H](CN(C)CC2CC2)Oc2ccc(NS(=O)(=O)c3cccs3)cc2CC1=O do in these assays?
Statin myotox sup: 0; SIRT5 inh: 1; DENV2 CPE rescue: -1; S100A4 MyoIIA: -2; PGC1a acetyl inh: 3

How did COc1ccccc1S(=O)(=O)N(C)C[C@@H]1Oc2cc(C#CCC3CCCC3)ccc2S(=O)(=O)N([C@@H](C)CO)C[C@@H]1C do in these assays?
Statin myotox sup: -20; SIRT5 inh: 17*; DENV2 CPE rescue: -4; S100A4 MyoIIA: 4; PGC1a acetyl inh: -5

Results for Cc1ccc(S(=O)(=O)Nc2ccc3c(c2)CC(=O)N([C@@H](C)CO)C[C@H](C)[C@H](CN(C)CC2CCCCC2)O3)cc1 ?
Statin myotox sup: -6; SIRT5 inh: 16*; DENV2 CPE rescue: 14; S100A4 MyoIIA: -5; PGC1a acetyl inh: -5

What do the screens show for `COc1ccc(Cl)cc1NC(=O)c1cccc(NC(=O)CCC(=O)O)c1`?
Statin myotox sup: 10; SIRT5 inh: 19*; DENV2 CPE rescue: inconclusive; S100A4 MyoIIA: -5; PGC1a acetyl inh: 7

Results for C[C@@H]1CN([C@@H](C)CO)C(=O)c2cc(NS(C)(=O)=O)ccc2O[C@@H](C)CCCCO[C@@H]1CN(C)C(=O)Nc1ccc(C(F)(F)F)cc1 ?
SIRT5 inh: 3; DENV2 CPE rescue: 46*; S100A4 MyoIIA: 0; PGC1a acetyl inh: -3

What do the screens show for `CO[C@@H]1CN(C)C(=O)c2ccc(NS(C)(=O)=O)cc2OC[C@@H](C)N(CC2CCOCC2)C[C@@H]1C`?
Statin myotox sup: 9; SIRT5 inh: -2; DENV2 CPE rescue: -12; S100A4 MyoIIA: -24; PGC1a acetyl inh: -3

How did O=C(C[C@@H]1C=C[C@@H](NC(=O)Cc2ccccn2)[C@H](CO)O1)NCCCN1CCOCC1 do in these assays?
Statin myotox sup: -2; SIRT5 inh: 4; DENV2 CPE rescue: 38*; S100A4 MyoIIA: 7; PGC1a acetyl inh: 3

Results for CC(C)NC(=O)NC[C@@H]1[C@H](c2ccccc2)[C@H](CO)N1C(=O)c1ccccc1 ?
Statin myotox sup: 4; SIRT5 inh: 0; DENV2 CPE rescue: -6; S100A4 MyoIIA: 1; PGC1a acetyl inh: 3

How did C[C@@H]1CN([C@H](C)CO)C(=O)Cc2cc(NC(=O)CCCCCC(=O)Nc3ccccc3N)ccc2O[C@@H]1CN(C)S(C)(=O)=O do in these assays?
Statin myotox sup: 3; DENV2 CPE rescue: 91*; S100A4 MyoIIA: 1; PGC1a acetyl inh: 8

Results for COCCNC(=O)C[C@@H]1CC[C@@H]2[C@H](COC[C@@H](O)CN2C(=O)Nc2ccccc2OC)O1 ?
Statin myotox sup: 2; SIRT5 inh: -3; DENV2 CPE rescue: -1; S100A4 MyoIIA: -3; PGC1a acetyl inh: -6

What do the screens show for `C[C@H](CO)N1C[C@H](C)[C@@H](CN(C)S(=O)(=O)c2ccc(F)cc2)Oc2ccc(NC(=O)CCN3CCOCC3)cc2C1=O`?
Statin myotox sup: -2; SIRT5 inh: 15*!; DENV2 CPE rescue: inconclusive; S100A4 MyoIIA: 11; PGC1a acetyl inh: 4

What do the screens show for `C[C@@H]1CN([C@H](C)CO)C(=O)c2cccc(NC(=O)C3CCCCC3)c2O[C@H]1CN(C)S(=O)(=O)c1ccc(Cl)cc1`?
Statin myotox sup: 21; SIRT5 inh: 1; DENV2 CPE rescue: -6; S100A4 MyoIIA: 11; PGC1a acetyl inh: -1

Results for C[C@H]1CN([C@@H](C)CO)S(=O)(=O)c2ccc(C#Cc3ccccc3)cc2O[C@@H]1CN(C)S(=O)(=O)c1cn(C)cn1 ?
Statin myotox sup: 40; SIRT5 inh: 0; DENV2 CPE rescue: 34*; S100A4 MyoIIA: 15; PGC1a acetyl inh: -7

How did COc1ccc(C#Cc2cnc3c(c2)C(=O)N([C@@H](C)CO)C[C@H](C)[C@H](CN(C)CC2CCCC2)O3)cc1 do in these assays?
Statin myotox sup: 10; SIRT5 inh: 4; DENV2 CPE rescue: 37*; S100A4 MyoIIA: 5; PGC1a acetyl inh: 1

Results for CCC(=O)N[C@@H]1CC[C@@H](CCn2cc(-c3cccc(OC)c3)nn2)O[C@H]1CO ?
Statin myotox sup: -1; SIRT5 inh: 0; DENV2 CPE rescue: 13; S100A4 MyoIIA: 9; PGC1a acetyl inh: 7

Results for Cn1c(N)c(C(=O)COC(=O)C2(c3cccc(F)c3)CCCC2)c(=O)n(C)c1=O ?
Statin myotox sup: 108*; PGC1a acetyl inh: -21

Results for O=C(CCSc1nc(-c2ccco2)cc(C(F)(F)F)n1)Nc1ccc2c(c1)OCO2 ?
Statin myotox sup: 96*; PGC1a acetyl inh: -5

What do the screens show for `Clc1cccc(Cc2c(-c3ccccc3)nc3ccc(Cl)cn23)c1`?
Statin myotox sup: 10; SIRT5 inh: -2; DENV2 CPE rescue: -1; S100A4 MyoIIA: -9; PGC1a acetyl inh: 4

What do the screens show for `COC(=O)c1cc(OC)c(OC)cc1NC(=O)c1cc(OC)cc(OC)c1`?
Statin myotox sup: -23; SIRT5 inh: 16*; S100A4 MyoIIA: -6; PGC1a acetyl inh: 1

Results for CN(CC(=O)Nc1ccccc1Cl)C(=O)COC(=O)c1cccs1 ?
Statin myotox sup: 14; SIRT5 inh: 3; DENV2 CPE rescue: 57*; S100A4 MyoIIA: 3; PGC1a acetyl inh: -4

How did O=[N+]([O-])c1ccc(Sc2cccc3cccnc23)c([N+](=O)[O-])c1 do in these assays?
Statin myotox sup: 73*; SIRT5 inh: -6; S100A4 MyoIIA: -4; PGC1a acetyl inh: -35

Results for O=C(C[C@H]1CC[C@@H]2[C@H](COC[C@@H](O)CN2Cc2cccc(Cl)c2)O1)N1CCCCC1 ?
Statin myotox sup: 39; SIRT5 inh: 6; DENV2 CPE rescue: 0; S100A4 MyoIIA: -1; PGC1a acetyl inh: -11

What do the screens show for `CO[C@H](C(=O)N(C)C[C@H]1OCc2ccccc2-c2c(n(C)c3ccccc23)C(=O)N([C@@H](C)CO)C[C@@H]1C)c1ccccc1`?
SIRT5 inh: 5; DENV2 CPE rescue: 26*; S100A4 MyoIIA: 11; PGC1a acetyl inh: 8

How did Cc1ccc(S(=O)(=O)N(C)C[C@@H]2OCCCC[C@@H](C)Oc3ccc(NS(=O)(=O)c4ccc(F)cc4)cc3C(=O)N([C@H](C)CO)C[C@@H]2C)cc1 do in these assays?
Statin myotox sup: 2; SIRT5 inh: 4; DENV2 CPE rescue: 5; S100A4 MyoIIA: -5; PGC1a acetyl inh: 8

Results for CC(=O)N[C@@H]1CC[C@H](CCNC(=O)C2CCCC2)O[C@@H]1CO ?
Statin myotox sup: 1; SIRT5 inh: 3; DENV2 CPE rescue: 7; S100A4 MyoIIA: 2; PGC1a acetyl inh: -3

Screening data: PubChem BioAssay, Broad Institute
